The source made the active and inactive calls. No cut-off for these calls is given here.
Experiments:
[1] = Cytotoxicity against HEK293T cells assessed as reduction in cell viability after 48 hrs by MTT assay; type: cell-based, HEK-293T; settings: human
A549 = test: Growth inhibition of human A549 cells after 48 hrs by MTT assay; type: functional; settings: A549, 48 h
How it was run: (§1)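 Proliferation read-out; GI50 taken as the concentration giving 50% reduction of cancer cell proliferation.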

MCF7 = test: Growth inhibition of human MCF7 cells after 48 hrs by MTT assay; type: functional; settings: MCF7, 48 h; how it was run: as §1
[2] = Inhibition of porcine brain tubulin polymerization measured over 30 mins; design: species or system Sus scrofa
HeLa [3] = test: Growth inhibition of human HeLa cells after 48 hrs by MTT assay; type: functional; how it was run: as §1
HepG2 = test: Growth inhibition of human HepG2 cells after 48 hrs by MTT assay; type: functional; settings: HepG2, 48 h; how it was run: as §1
HeLa [4] = test: Antitumor activity against human HeLa cells xenografted in nude mouse assessed as loose and irregular arrangement of tumor cells at 10 mg/kg, ip after 14 days by hematoxylin and eosin staining based microscopic analysis; type: functional, organism-based
How it was run: (§2)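 Excised tumours and heart, liver, kidney and spleen were H&E-stained and examined microscopically. Tumour scoring covered cell arrangement and necrosis. Organ scoring covered inflammatory infiltration, edema, necrosis and cell morphology.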

HeLa [5] = test: Antitumor activity against human HeLa cells xenografted in nude mouse assessed as tumor volume at 10 mg/kg, ip after 14 days (reference value: 2292.17 mm3); type: functional
Bos taurus = species: Bos taurus; test: Inhibition of colchicine binding to calf brain tubulin preincubated for 1 hr followed by colchicine addition measured after 1 hr by UPLC-MS/MS analysis
HeLa [6] = test: Antitumor activity against human HeLa cells xenografted in nude mouse assessed as tumor weight at 10 mg/kg, ip after 14 days (reference value: 1.54 g); type: functional
HeLa [7] = test: Antitumor activity against human HeLa cells xenografted in nude mouse assessed as necrosis of tumor cells at 10 mg/kg, ip after 14 days by hematoxylin and eosin staining based microscopic analysis; type: functional, organism-based; how it was run: as §2
Tubulin (Homo sapiens) [8] = target: T1, Tubulin (Homo sapiens) (UniProt P68371+Q9H4B7+P0DPH7+P68366+Q13509+Q71U36+P04350+Q3ZCM7+P07437+P68363+Q9BQE3+Q6PEY2+Q13885+Q9BVA1+Q9BUF5); test: Inhibition of tubulin polymerization in human HeLa cells assessed as abnormal microtubule network formation at 0.04 uM after 12 hrs by DAPI staining based immunofluorescence confocal laser scanning microscopic analysis; type: cell-based
Tubulin (Homo sapiens) [9] = target: T1, Tubulin (Homo sapiens); test: Inhibition of tubulin polymerization in human HepG2 cells assessed as abnormal microtubule network formation at 0.04 uM after 12 hrs by DAPI staining based immunofluorescence confocal laser scanning microscopic analysis; type: cell-based

Structure (SMILES) | CC50 at 48 h [1] | GI50 (A549) | GI50 (MCF7) | IC50 [2] | GI50 (HeLa [3]) | GI50 (HepG2) | Activity (HeLa [4]) | Activity (HeLa [5]) | inhibition (Bos taurus) | Activity (HeLa [6]) | Activity (HeLa [7]) | inhibition (Tubulin (Homo sapiens) [8]) | inhibition (Tubulin (Homo sapiens) [9])
COc1ccc(C2=NN(C(=O)c3ccc(OC)nc3)C(c3cn(C)c4ccc(OC)cc34)C2)cc1 (configuration not stated) | > 300 µM | 0.45 µM | 0.56 µM | 2.3 µM | 0.18 µM | 0.23 µM | – | – | – | – | – | – | –
COc1cccc(C2=NN(C(=O)c3ccc(OC)nc3)C(c3cn(C)c4ccc(OC)cc34)C2)c1 (configuration not stated) | > 300 µM | 0.47 µM | 0.13 µM | 1.9 µM | 0.34 µM | 0.19 µM | – | – | – | – | – | – | –
Cn1cc(C2CC(c3ccccc3)=NN2C(=O)c2ccc(Cl)nc2)c2ccccc21 (configuration not stated) | > 300 µM | 8.46 µM | 9.25 µM | 31.7 µM | 8.31 µM | 7.91 µM | – | – | – | – | – | – | –
COc1ccc2c(c1)c(C1CC(c3ccc(Br)cc3)=NN1C(=O)c1ccc(OC)nc1)cn2C (configuration not stated) | > 300 µM | > 10 µM | 6.96 µM | 19.3 µM | > 10 µM | > 10 µM | – | – | – | – | – | – | –
COc1ccc(C2=NN(C(=O)c3cccnc3)C(c3cn(C)c4ccc(Br)cc34)C2)cc1 (configuration not stated) | > 300 µM | 1.19 µM | 1.56 µM | 4.5 µM | 0.89 µM | 0.54 µM | – | – | – | – | – | – | –
Cn1cc(C2CC(c3ccccc3)=NN2C(=O)c2cccnc2Cl)c2ccccc21 (configuration not stated) | > 300 µM | > 10 µM | > 10 µM | > 40 µM | > 10 µM | > 10 µM | – | – | – | – | – | – | –
Cn1cc(C2CC(c3ccccc3)=NN2C(=O)c2cccnc2)c2ccccc21 (configuration not stated) | > 300 µM | > 10 µM | 7.2 µM | 26.7 µM | > 10 µM | 4.63 µM | – | – | – | – | – | – | –
COc1ccc2c(c1)c(C1CC(c3ccccc3)=NN1C(=O)c1ccc(OC)nc1)cn2C (configuration not stated) | > 300 µM | 1.11 µM | 0.99 µM | 2.9 µM | 1.1 µM | 1.33 µM | – | – | – | – | – | – | –
COc1ccc(C2=NN(C(=O)c3ccncc3)C(c3cn(C)c4ccc(Br)cc34)C2)cc1OC (configuration not stated) | > 300 µM | 4.25 µM | > 10 µM | 17.8 µM | > 10 µM | > 10 µM | – | – | – | – | – | – | –
COc1cc(C2=NN(C(=O)c3cccnc3)C(c3cn(C)c4ccc(Br)cc34)C2)cc(OC)c1OC (configuration not stated) | 131 µM | > 10 µM | > 10 µM | > 40 µM | > 10 µM | > 10 µM | – | – | – | – | – | – | –
Cn1cc(C2CC(c3ccc(F)cc3)=NN2C(=O)c2cccnc2)c2cc(Br)ccc21 (configuration not stated) | > 300 µM | 1.38 µM | 0.48 µM | 5.2 µM | 0.63 µM | 0.48 µM | – | – | – | – | – | – | –
Cn1cc(C2CC(c3ccccc3)=NN2C(=O)c2cccnc2)c2cc(Br)ccc21 (configuration not stated) | > 300 µM | 1.6 µM | 1.52 µM | 3.4 µM | 1.73 µM | 2.52 µM | – | – | – | – | – | – | –
COc1ccc(/C=C\c2cc(OC)c(OC)c(OC)c2)cc1O [COMBRETASTATIN A4] | > 300 µM | 0.31 µM | 0.14 µM | 2.1 µM | 0.092 µM | 0.17 µM | Active | 918.61 mm3 | Active | 0.59 g | Active | – | –
CC(=O)O[C@H]1C(=O)[C@@]2(C)[C@H]([C@H](OC(=O)c3ccccc3)[C@]3(O)C[C@H](OC(=O)[C@H](O)[C@@H](NC(=O)c4ccccc4)c4ccccc4)C(C)=C1C3(C)C)[C@]1(OC(C)=O)CO[C@@H]1C[C@@H]2O | – | – | – | – | – | – | – | – | – | – | – | inactive | inactive
Cc1ccc(C(=O)N2N=C(c3ccccc3)CC2c2cn(C)c3ccccc23)cn1 (configuration not stated) | 154 µM | 1.19 µM | 4.01 µM | 13.2 µM | 2.39 µM | 1.22 µM | – | – | – | – | – | – | –
COc1ccc(C2=NN(C(=O)c3cccnc3)C(c3cn(C)c4ccc(Br)cc34)C2)cc1OC (configuration not stated) | > 300 µM | 2.38 µM | 1.17 µM | 5.6 µM | 2.09 µM | 2.45 µM | – | – | – | – | – | – | –
COc1cc(C2=NN(C(=O)c3ccc(C)nc3)C(c3cn(C)c4ccccc34)C2)cc(OC)c1OC (configuration not stated) | > 300 µM | 0.23 µM | 0.18 µM | 2.3 µM | 0.21 µM | 0.31 µM | – | – | – | – | – | – | –
COc1ccc2c(c1)c(C1CC(c3ccc(F)cc3)=NN1C(=O)c1ccc(OC)nc1)cn2C (configuration not stated) | > 300 µM | 0.71 µM | 0.48 µM | 2.6 µM | 0.41 µM | 0.22 µM | – | – | – | – | – | – | –
COc1cccc(C2=NN(C(=O)c3cccnc3)C(c3cn(C)c4ccc(OC)cc34)C2)c1 (configuration not stated) | 125 µM | 1.02 µM | 0.81 µM | 2.1 µM | 1.27 µM | 0.91 µM | – | – | – | – | – | – | –
Cn1cc(C2CC(c3ccc(Cl)cc3)=NN2C(=O)c2cccnc2)c2cc(Br)ccc21 (configuration not stated) | > 300 µM | 7.65 µM | 8.1 µM | 19.4 µM | 5.2 µM | 5.8 µM | – | – | – | – | – | – | –
COc1ccc2c(c1)c(C1CC(c3ccc(Cl)cc3)=NN1C(=O)c1ccc(OC)nc1)cn2C (configuration not stated) | > 300 µM | 3.39 µM | 3.71 µM | 15.6 µM | 2.26 µM | 2.08 µM | – | – | – | – | – | – | –
COc1ccc2c(c1)c(C1CC(c3cc(OC)c(OC)c(OC)c3)=NN1C(=O)c1ccc(OC)nc1)cn2C (configuration not stated) | > 300 µM | > 10 µM | > 10 µM | > 40 µM | > 10 µM | > 10 µM | – | – | – | – | – | – | –
Cn1cc(C2CC(c3ccc(Br)cc3)=NN2C(=O)c2cccnc2)c2cc(Br)ccc21 (configuration not stated) | > 300 µM | > 10 µM | 11.8 µM | 18.4 µM | > 10 µM | 6.91 µM | – | – | – | – | – | – | –
COc1ccc2c(c1)c(C1CC(c3ccccc3)=NN1C(=O)c1cccnc1)cn2C (configuration not stated) | > 300 µM | > 10 µM | 1.16 µM | 4.3 µM | 3.59 µM | 5.11 µM | – | – | – | – | – | – | –
Cn1cc(C2CC(c3ccccc3)=NN2C(=O)c2ccncc2)c2ccccc21 (configuration not stated) | 97.3 µM | 0.99 µM | 1.11 µM | > 40 µM | 0.59 µM | 0.63 µM | – | – | – | – | – | – | –
COc1ccc(C(=O)N2N=C(c3ccccc3)CC2c2cn(C)c3ccccc23)cn1 (configuration not stated) | > 300 µM | 3.04 µM | 4.31 µM | 9.7 µM | 3.98 µM | 3.13 µM | – | – | – | – | – | – | –

From ChEMBL document CHEMBL4270573, “Novel nicotinoyl pyrazoline derivates bearing N-methyl indole moiety as antitumor agents: Design, synthesis and evaluation” (Eur J Med Chem, 2018)
